Columns and labels:
[1] = tested on: Nippostrongylus brasiliensis; assay: Antiparasitic activity against Nippostrongylus brasiliensis L4 assessed as parasite death at 20 uM relative to control; format: functional
[2] = tested on: Trypanosoma brucei brucei; assay: Antitrypanosomal activity against Trypanosoma brucei brucei 427 assessed as parasite death at 5 uM after 24 hrs by PI-staining based flow cytometry analysis relative to control; format: functional
Summary of the method: (§1)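 Bloodstream-form T. b. brucei strain 427 grown in HMI-9 with 10% FBS at 37 °C and 5% CO2. Exponential-phase parasites were seeded at 5 x 10⁵/mL and given compound from DMSO stocks, alongside 1% DMSO and nifurtimox control wells. After 24 h, aliquots were diluted into PBS with 1% glucose (pH 7.4) and propidium iodide and counted by flow cytometry (ex 488 nm). Viability (%) = 100 × cells treated / cells in DMSO control.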

[3] = Selectivity index, ratio of EC50 for mouse J774 cells to EC50 for antitrypanosomal activity against Trypanosoma brucei brucei 427; format: toxicity; details: read-out: Ratio EC50
Caenorhabditis elegans = assay: Antiparasitic activity against Caenorhabditis elegans assessed as inhibition of parasite motility at 100 uM after 17.5 hrs by motility assay relative to control; format: functional
Summary of the method: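 About 80 synchronized L4 worms per well in K buffer with 0.015% BSA. Motility was first recorded for 30 min to set 100%. Compound was then added at 100 µM in 1% DMSO, and motility was tracked automatically for 17.5 h. Mean motility at the final time was compared with 1% DMSO control wells. Eight replicates.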

J774 = assay: Cytotoxicity against mouse J774 cells assessed as reduction in cell viability after 24 hrs by WST-1 assay; format: cell-based; details: J774, 24 h
Summary of the method: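 Mouse J774 macrophages grown in DMEM with 10% FCS at 37 °C and 5% CO2. Viability was read with WST-1 at 6 concentrations, in triplicate, and expressed relative to the DMSO-treated control.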

[4] = target: T1, Thioredoxin glutathione reductase (Echinococcus granulosus) (UniProt Q869D7); assay: Inhibition of wild type recombinant Echinococcus granulosus TGR at 50 uM preincubated for NADPH followed by compound addition and measured after 3 mins by spectrophotometric analysis relative to control
T1 sequence (whole entry): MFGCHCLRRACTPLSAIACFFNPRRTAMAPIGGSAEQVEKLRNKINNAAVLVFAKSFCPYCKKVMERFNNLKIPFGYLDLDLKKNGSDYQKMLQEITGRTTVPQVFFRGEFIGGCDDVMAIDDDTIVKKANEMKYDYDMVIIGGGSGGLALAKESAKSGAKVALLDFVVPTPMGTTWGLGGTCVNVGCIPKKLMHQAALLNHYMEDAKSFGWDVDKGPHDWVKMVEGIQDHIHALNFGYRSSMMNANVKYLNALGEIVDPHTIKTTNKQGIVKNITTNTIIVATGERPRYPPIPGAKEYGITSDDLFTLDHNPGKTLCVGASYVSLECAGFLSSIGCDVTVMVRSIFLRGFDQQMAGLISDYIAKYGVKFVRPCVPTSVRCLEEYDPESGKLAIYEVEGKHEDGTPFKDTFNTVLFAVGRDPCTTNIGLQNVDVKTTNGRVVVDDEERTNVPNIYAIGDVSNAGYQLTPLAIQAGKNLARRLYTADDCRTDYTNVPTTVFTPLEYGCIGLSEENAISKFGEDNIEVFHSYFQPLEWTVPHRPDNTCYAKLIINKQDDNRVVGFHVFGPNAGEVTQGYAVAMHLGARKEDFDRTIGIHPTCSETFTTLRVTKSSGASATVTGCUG
Summary of the method: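 Recombinant wild-type E. granulosus TGR (1 nM) in 50 mM phosphate, 1 mM EDTA, pH 7, with 100 µM NADPH. Enzyme was preincubated for 3 min with NADPH and inhibitor at 50 µM (from a 100 mM DMSO stock). The reaction was started with 5 mM DTNB, and TNB formation was followed at 412 nm for 3 min. Runs were in duplicate, with controls lacking enzyme and lacking inhibitor.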

[5] = tested on: Trypanosoma brucei brucei; assay: Antitrypanosomal activity against Trypanosoma brucei brucei 427 assessed as parasite death at 30 uM after 24 hrs by PI-staining based flow cytometry analysis relative to control; format: functional; summary of the method: as §1
[6] = tested on: Trypanosoma brucei brucei; assay: Antitrypanosomal activity against Trypanosoma brucei brucei 427 assessed as parasite death after 24 hrs by PI-staining based flow cytometry analysis; format: functional, organism-based; details: Trypanosoma brucei, 427, 24 h
Summary of the method: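 Bloodstream-form T. b. brucei 427, cell line 449, carrying a redox biosensor, grown in HMI-9 with 10% FBS at 37 °C and 5% CO2. Exponential-phase cells at 5 x 10^5/mL were exposed to compound for 24 h; the control was 1% DMSO. Cells were then diluted into PBS with 1% glucose (pH 7.4) and propidium iodide, and analysed by flow cytometry (ex 488 nm). Viability was expressed as % of DMSO-control cell number.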

SMILES | Activity [1] [%] | Activity [2] [%] | selectivity ratio [3] | inhibition at 100 µM (Caenorhabditis elegans) [%] | EC50 (J774) [µM] | inhibition [4] [%] | Activity [5] [%] | EC50 [6] [µM]
CCOC(=O)C1=C(C(=O)OCC)C2CSC(CS1)N2Cc1ccc(OC)cc1 (stereo not drawn) | 13.8 | 3 | > 11 | 50 | > 200 | 36 | 97.7 | 18
CCOC(=O)C1=C(C(=O)OCC)C2CSC(CS1)N2Cc1ccc(F)cc1 (stereo not drawn) | 47.6 | 12.7 | 3.6 | 26 | 64.4 | 41 | 99.4 | 17.8
CCCSc1ccc2[nH]c(NC(=O)OC)nc2c1 [ALBENDAZOLE] | 100 | – | – | – | – | – | – | –
COC(=O)C1=C(C(=O)c2ccc(Cl)cc2)C2CSC(CS1)N2CCO (stereo not drawn) | 20.6 | 1.8 | – | 18 | – | 0 | 3.6 | –
O=C(OCc1c(-c2ccccc2)no[n+]1[O-])C1=C(C(=O)OCc2c(-c3ccccc3)no[n+]2[O-])C2CSC(CS1)N2Cc1ccccc1 (stereo not drawn) | – | 12.2 | – | – | – | – | 23.3 | –
O=C(OCc1c(-c2ccccc2)no[n+]1[O-])C1=C(C(=O)c2ccc(Cl)cc2)C2CSC(CS1)N2Cc1ccccc1 (stereo not drawn) | – | 89.4 | 1.2 | – | 3.1 | 0 | 97.7 | 2.5
CCOC(=O)C1=C(C(=O)OCC)C2CSC(CS1)N2CCCC(=O)OCc1c(-c2ccccc2)no[n+]1[O-] (stereo not drawn) | – | 60.4 | > 71 | 22 | > 200 | 0 | 97.8 | 2.8
CCOC(=O)C1=C(C(=O)OCC)C2CSC(CS1)N2Cc1ccc(Cl)cc1 (stereo not drawn) | 17.1 | 2.4 | > 25 | 37 | > 200 | 0 | 97.3 | 8
CCOC(=O)C1=C(C(=O)OCC)C2CSC(CS1)N2Cc1ccccc1 (stereo not drawn) | 5.9 | 3.5 | 10 | 20 | 200 | 0 | 98.8 | 18.9
COC(=O)C1=C(C(=O)c2ccc(Cl)cc2)C2CSC(CS1)N2Cc1ccccc1 (stereo not drawn) | 20.5 | 3.4 | – | 51 | – | 0 | 57.5 | –
CC1CS(=O)(=O)CCN1/N=C/c1ccc([N+](=O)[O-])o1 (stereo not drawn) [NIFURTIMOX] | – | – | 10 | – | 150 | – | – | –
COC(=O)C1=C(C(=O)c2ccc(Cl)cc2)C2CSC(CS1)N2Cc1ccc(OC)cc1 (stereo not drawn) | 27.6 | 0 | 0.6 | 3 | 9.7 | 29 | 95.9 | 16.4
